Experimental data taken from paper PMC4811700 (European journal of medicinal chemistry, 2016).

Columns and labels:
Mcl-1 = Mcl-1 (Homo sapiens, UniProt Q07820); assay: Fluorescence polarization competition assay; format: binding; settings: for change in experimental free energy of binding to Mcl-1: relative to the preceding compound in the series 3b, 3a, 3bi, 3bl; for binding affinity to Mcl-1 in vitro: data not shown
Mcl-1^172-327 = Mcl-1^172-327 (Homo sapiens, UniProt Q07820); assay: NMR 1H,15N-HSQC with 15N-labeled Mcl-1; format: binding; settings: 131 μM 15N-labeled Mcl-1, 182 μM compound
Mcl-1^172-327, sequence (Q07820 172-327): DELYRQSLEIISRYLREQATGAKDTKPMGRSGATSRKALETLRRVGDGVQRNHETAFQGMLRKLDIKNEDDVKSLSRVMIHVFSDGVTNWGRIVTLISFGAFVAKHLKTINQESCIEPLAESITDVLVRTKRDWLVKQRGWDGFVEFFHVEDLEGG
Procedure, shortened: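 2D 1H,15N-fast HSQC collected at 25 °C, 800 MHz, with and without compound. Buffer: 20 mM HEPES pH 6.8, 50 mM NaCl, 3 mM DTT, 20% D2O, 5% d6-DMSO. Backbone amide shift changes monitored.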

Mcl-1, sequence (Q07820 172-327): as above

O=C(O)c1cc(S(=O)(=O)Nc2ccc(Br)cc2)c2ccccc2c1O [Compound 3a, 4-(N-(4-bromophenyl)sulfamoyl)-1-hydroxy-2-naphthoic acid]
change in experimental free energy of binding to Mcl-1 (Mcl-1): -2.1 kcal/mol

CC(C)CN(c1ccc(OC(C)C)cc1)S(=O)(=O)c1cc(C(=O)O)c(O)c2ccccc12 [Compound 3ba, 1-Hydroxy-4-(N-isobutyl-N-(4-isopropoxyphenyl)sulfamoyl)-2-naphthoic acid]
interaction with Mcl-1 by HSQC chemical shift perturbation (Mcl-1^172-327): direct interaction

Cc1cc(Oc2ccc(NS(=O)(=O)c3cc(C(=O)O)c(O)c4ccccc34)cc2)cc(C)c1Cl [Compound 3bi, 4-(N-(4-(4-Chloro-3,5-dimethylphenoxy)phenyl)sulfamoyl)-1-hydroxy-2-naphthoic acid]
change in experimental free energy of binding to Mcl-1 (Mcl-1): -1.9 kcal/mol

Cc1cc(Oc2ccc(N(Cc3ccccc3)S(=O)(=O)c3cc(C(=O)O)c(O)c4ccccc34)cc2)cc(C)c1Cl [Compound 3bl, 4-(N-Benzyl-N-(4-(4-chloro-3,5-dimethylphenoxy)phenyl)sulfamoyl)-1-hydroxy-2-naphthoic acid]
change in experimental free energy of binding to Mcl-1 (Mcl-1): -0.8 kcal/mol

O=C(O)c1cc(S(=O)(=O)NCC2CCCCC2)c2ccccc2c1O [Compound 3g, 4-(N-(Cyclohexylmethyl)sulfamoyl)-1-hydroxy-2-naphthoic acid]
fold improvement in Mcl-1 inhibitory activity (Mcl-1; relative to unsubstituted benzylic amine derivative 3c): 8 fold

COc1c(C(=O)O)cc(S(=O)(=O)N(CC(C)C)c2ccc(Br)cc2)c2ccccc12 [Compound 12, 4-(N-(4-Bromophenyl)-N-isobutylsulfamoyl)-1-methoxy-2-naphthoic acid]
fold reduction in Mcl-1 activity (Mcl-1; methylation of hydroxyl group, relative to 3ca): ~40 fold

COC(=O)c1cc(S(=O)(=O)N(CC(C)C)c2ccc(OC(C)C)cc2)c2ccccc2c1O [Compound 13, Methyl 1-hydroxy-4-(N-isobutyl-N-(4-isopropoxyphenyl)sulfamoyl)-2-naphthoate]
binding affinity to Mcl-1 in vitro (Mcl-1): no binding affinity

CC(=O)OCOC(=O)c1cc(S(=O)(=O)N(CC(C)C)c2ccc(OC(C)C)cc2)c2ccccc2c1O [Compound 14, Acetoxymethyl 1-hydroxy-4-(N-isobutyl-N-(4-isopropoxyphenyl)sulfamoyl)-2-naphthoate]
binding affinity to Mcl-1 in vitro (Mcl-1): no binding affinity
